This note sets out measurements from PubChem BioAssay AID373 (The Scripps Research Institute Molecular Screening Center, 2006).

Each structure is given as a SMILES string. About 60 (0.1%) of roughly 60,000 compounds were called active.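 The calls were made as follows: active = activation above the screen-wide mean plus 3 SD (cut at about 4.5% in these data, passing the limit was not always enough); inactive = the rest, inconclusive results apart.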 This excerpt belongs to a sample that is enriched for actives.

This test deals with Sphingosine 1-phosphate receptor 3 (Homo sapiens) (UniProt Q99500). Kind of test: activators of S1P3 receptor signaling – cell-based, primary and confirmation, NFAT-BLA reporter, primary screen (AID 373). In a few lines: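 Assay system: stable CHO line with human S1P3, Gα16, NFAT-BLA reporter; Detection: FRET β-lactamase substrate fluorescence, excitation 405 nm, 460/535 nm emission ratio, background-subtracted; Read-out: percent activation versus median 1 µM S1P response, basal-subtracted, per plate; Incubation: cells plated overnight, compound 4 h 37 °C, substrate 2 h RT.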

[1] abbreviates: S1P3 NFAT-BLA reporter cells, agonism, FRET ratio, at 4.5 µM, stronger effect = higher value, relative to 1 µM S1P, basal subtracted.
Setting [2] is: S1P3 NFAT-BLA reporter cells, agonism, FRET ratio; at 4.5 µM; stronger effect = higher value; relative to 1 µM S1P, basal subtracted.
Setting [3] is: S1P3 NFAT-BLA reporter cells, agonism, FRET ratio; measured here: confirmation screen, triplicate average; at 4.5 µM; stronger effect = higher value; relative to 1 µM S1P, basal subtracted.

Sequence of Sphingosine 1-phosphate receptor 3 (Homo sapiens) (Q99500 whole entry, looked up): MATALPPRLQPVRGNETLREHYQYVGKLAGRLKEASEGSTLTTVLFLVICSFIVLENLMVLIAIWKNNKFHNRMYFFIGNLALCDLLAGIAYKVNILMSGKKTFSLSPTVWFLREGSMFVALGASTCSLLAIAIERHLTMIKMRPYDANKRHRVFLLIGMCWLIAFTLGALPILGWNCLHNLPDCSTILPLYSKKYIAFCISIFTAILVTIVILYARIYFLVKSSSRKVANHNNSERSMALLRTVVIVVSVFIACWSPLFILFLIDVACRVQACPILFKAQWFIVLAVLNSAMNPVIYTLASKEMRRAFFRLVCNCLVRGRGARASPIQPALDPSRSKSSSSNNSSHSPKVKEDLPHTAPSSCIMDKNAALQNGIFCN

For the molecule `CCCc1[nH]nc2c1C(c1ccc(OC)c(Cn3nc(C)c(Br)c3C)c1)C(C#N)=C(N)O2` (stereo not given), under setting [1], the activation is -0.7% (inactive).
Regarding `O=C(CN1CCOc2ccccc21)N1CCC(Cc2ccccc2)CC1`, the activation under setting [1] is -0.9% (inactive).
As for `Cc1cc(=O)[nH]c(SCC(N)=O)c1C#N`, the activation under setting [1] is -1% (inactive).
For the molecule `CCc1nc2ccccc2n(CCOCCOCCn2c(=O)c(CC)nc3ccccc32)c1=O`, the activation under setting [1] is 1.3% (inactive).
Take `O=C(CC1OC(=O)c2ccccc21)NC1CCCCC1` (stereo not given): the activation under setting [1] is -0.8% (inactive).
On the same count and under the same terms, then `O=C(O)CCN1C(=O)CC2(CCCCC2)C1=O`, with -0.4% (inactive); and `CCn1cc(NC(=O)Nc2ccc(OC)c(OC)c2)c(C(N)=O)n1`, with -0.9% (inactive); and `C=CCn1c(=O)c2ccccc2n2c(SCC(=O)N3CCCc4ccccc43)nnc12`, with -2.3% (inactive).
In the case of `OC(COc1ccc2ccccc2c1)CN1CCOCC1` (stereo not given), under setting [1], the activation is 0.6% (inactive).
As for `Cc1ccc2nc(-c3ccccc3)cc(C(=O)O)c2c1`, under setting [1], the activation was 0.7% (inactive).
Consider `Cc1cccc(NC(=O)C2CCCN2S(=O)(=O)c2ccc(F)cc2)c1C` (stereo not given), for which the activation under setting [1] was -1.1% (inactive).
As for `Cc1nc(Nc2ccc3c(c2)OCCO3)c2nnn(Cc3ccccc3Cl)c2n1`, the activation under setting [1] is -1.2% (inactive).
Take `COc1ccccc1N=C1SC(C)CN1C(=O)C1CCC1` (stereo not given): under setting [1], the activation was 0.5% (inactive).
For the molecule `O=S(=O)(NCc1ccccn1)c1ccc(F)cc1`, under setting [1], the activation is -1.2% (inactive).
For `COCCNc1nc(-n2nc(C)cc2C)nc2sc3c(c12)CCCC3`, the activation under setting [2] was 18.4% (active) and the activation under setting [3] was 25.3%.
`Cc1cc(C)n(-c2nc(SCC(=O)N3CCCC3)c3c4c(sc3n2)CCCC4)n1`: the activation under setting [1] is 0% (inactive).
Still for that read-out and setting: then `COCCn1c(C)cc(C(=O)CSc2ncnc3sc4c(c23)CCC4)c1C`, with -1% (inactive); and `CC1=CC(C)(C)N(C(=O)CSc2nccn2C)c2cc(C)ccc21`, with 0.7% (inactive); and `O=C(CCSCCc1ccccn1)Nc1nccs1`, with -0.7% (inactive).
Still for that read-out and setting: as for `COc1ccc(-c2nnc(SCC(=O)NC3CCCCC3)o2)cc1OC`, the figure is -0.8% (inactive); as for `CCOC(=O)Cn1c(=O)oc2cc(S(=O)(=O)N(C)Cc3ccco3)ccc21`, 0.3% (inactive); as for `O=C(CN1C(=O)C2C3C=CC(C3)C2C1=O)NCCc1ccccc1Cl` (stereo not given), 0.1% (inactive).
In the case of `CCOC(=O)C(C)Oc1cccc2c(=O)n(CC(=O)N3CCc4ccccc43)ccc12` (stereo not given), the activation under setting [1] was -1.6% (inactive).
For the molecule `Cc1cc(Nc2cccc(C)c2C)n2ncnc2n1`, under setting [1], the activation was -1.3% (inactive).
On the same count and under the same terms, then `COCCOC(=O)C1=C(C)NC(=O)NC1c1ccc(Cl)cc1` (stereo not given), with -2.2% (inactive).
With `O=C(Cn1cnc2c(nnn2-c2ccccc2)c1=O)N1CCC(Cc2ccccc2)CC1`, the activation under setting [1] is -1.2% (inactive).
The same measure, in the same setting: then `COC(=O)c1ccc(OC(=O)c2nn(C)cc2Cl)c(OC)c1`, with -1% (inactive); and `COc1ccc(-c2nnc(SC(=O)N3c4ccccc4Sc4ccccc43)o2)cc1`, with -1.5% (inactive); and `CC1(C)CCCC2=C1CC1C(=O)N(c3ccccc3)C(=O)C1C2` (stereo not given), with -0.8% (inactive).
Turning to `C=CCNC(=O)CCCOc1cccc(C)c1`, the activation under setting [1] was 0.2% (inactive).
For `O=C(CCOc1ccccc1)NCc1ccccc1`, under setting [1], the activation was 0.1% (inactive).
For `O=C(CCC(=O)OCC(F)(F)C(F)F)NCc1ccccc1`, the activation under setting [1] is -0.2% (inactive).
Consider `COc1c(Br)cc2c(C)c(C(=O)N3CCOCC3)oc2c1Br`, for which, under setting [1], the activation is 1.5% (inactive).
As to `CCCN(CCC)C(=O)C1c2ccccc2Oc2ccccc21`, under setting [1], the activation was -1.3% (inactive).
With `COc1ccccc1CNC(=O)CCCNS(=O)(=O)c1cccc2nsnc12`, the activation under setting [1] is 1.2% (inactive).
For the molecule `COCCNC(=O)Cn1cc2c(n1)CCCCC2`, the activation under setting [1] was -0.2% (inactive).
Turning to `CC(NC(=O)c1cc(-c2ccccc2)on1)c1ccccc1` (stereo not given), under setting [1], the activation was -1.3% (inactive).
Same read-out and setting: then `O=C(Nc1ccc2c(c1)nc1n2CCCCC1)c1cc(S(=O)(=O)N2CCOCC2)ccc1Cl`, with -0.4% (inactive); and `C=C(C)c1cccc(C(C)(C)NC(=O)N2CCN(c3ncccn3)CC2)c1`, with -0.9% (inactive); and `CC(C)C(=O)Nc1c(C(=O)c2ccc(F)cc2)oc2ccccc12`, with -0.2% (inactive).
The same measure, in the same setting: as for `O=C(CN1CCOCC1)N1CCCc2c1c(=O)oc1ccc(OCc3ccccc3)cc21`, the figure is -1% (inactive); as for `COCCOC(=O)C1=C(C)N=c2s/c(=C\c3cccs3)c(=O)n2C1c1cccs1` (stereo not given), -2% (inactive).
Consider `CC1(C)CC(=O)c2cc(OCC(=O)NCC3CCCO3)ccc2O1` (stereo not given), for which the activation under setting [1] was -0.8% (inactive).
Consider `CN(CCc1ccccn1)S(=O)(=O)c1ccc2c3c(cccc13)C(=O)N2`, for which, under setting [1], the activation is 0.3% (inactive).
On to `CC(=O)N1CC2(C)CN(C(C)=O)CC(C)(C1)C2=O`, for which the activation under setting [1] is 0% (inactive).
For `Cc1ccc2c(c1)sc1ncc(NC(=O)c3ccccc3)c(=O)n12`, the activation under setting [1] was -1.1% (inactive).
For the molecule `O=C(NCCc1ccco1)c1nn(Cc2ccccc2)c(=O)c2ccccc12`, the activation under setting [1] was 0.7% (inactive).
As for `Cc1ccnc(N2C(=O)c3ccccc3C2Nc2ccc3c(c2)OCCO3)c1` (stereo not given), the activation under setting [1] was 0.3% (inactive).
For `COc1ccc(OC)c(NC(=O)CSc2nc3cccnc3n2C)c1`, under setting [1], the activation was 0.2% (inactive).
On to `COc1ccc(Cn2c(=O)sc3ccccc32)cc1OC`, for which the activation under setting [1] was -0.4% (inactive).
Same read-out and setting: then `O=C(NC(c1ccccc1)c1ccccc1)N1CCN(CCO)CC1`, with 0.8% (inactive).
Consider `C=CCn1c(N)c(C(=O)OCC(C)C)c2nc3ccccc3nc21`, for which the activation under setting [1] was 0.4% (inactive).
`CC(C)Cn1c(N)c(C(=O)NCc2cccs2)c2nc3ccccc3nc21`: the activation runs as follows: under setting [2], 8.2% (active); under setting [3], 5.4%.
For the molecule `C=CCn1c(N)c(S(=O)(=O)c2cccs2)c2nc3ccccc3nc21`, under setting [1], the activation was -0.5% (inactive).
Take `CCCOC(=O)CC1C(=O)NCCN1Cc1ccc(F)cc1` (stereo not given): the activation under setting [1] was 0.3% (inactive).
For the molecule `COc1cc(OC)cc(C(=O)Nc2ncc3c(n2)CC(C)(C)CC3=O)c1`, the activation under setting [1] is -1.1% (inactive).
Regarding `CN1CCN(C(=O)c2ccc(NS(=O)(=O)c3ccccc3)cc2)CC1`, the activation under setting [1] is -0.2% (inactive).
Take `CCOc1cc(C(=O)N2CCc3cc(OC)c(OC)cc3C2)ccc1OC(F)F`: the activation under setting [1] is -0.2% (inactive).
`COc1ccc(S(=O)(=O)N2CCN(C(=O)c3cccs3)CC2)cc1OC`: the activation under setting [1] was 0% (inactive).
On to `Cc1c2cnn(-c3ccccc3)c(=O)c2c(C)n1CCCC(=O)N1CCN(C)CC1`, for which the activation under setting [1] was -1.3% (inactive).
For the molecule `COc1ccc(C(=O)OCC(=O)c2ccc(C)c(S(=O)(=O)N3CCOCC3)c2)cc1OC`, under setting [1], the activation is -1% (inactive).
As for `CC1(C)CC(CCC(=O)Nc2ccccc2Cl)C(=O)O1` (stereo not given), under setting [1], the activation was -0.9% (inactive).
`Cc1ccccc1-n1c(SCC(=O)NCc2cccs2)nnc1-c1ccncc1`: the activation under setting [1] was 0.9% (inactive).
With `CC1(C)Oc2ccc(C(=O)N3CCOCC3)cc2N(CC(=O)Nc2ccccc2)C1=O`, the activation under setting [1] was -0.1% (inactive).
On to `CCCCc1nc2c(=O)[nH]c3ccccc3c2o1`, for which the activation under setting [1] is -0.4% (inactive).
Turning to `C=CCn1c(C2CC(=O)N(c3ccc(C)cc3)C2)nc2ccccc21` (stereo not given), the activation under setting [1] is -2.5% (inactive).
As for `O=C(COc1ccccc1)N1CCc2ccccc2C1`, the activation under setting [1] is 0.4% (inactive).
For the molecule `CC(=O)CSc1nnc(CSc2ncccn2)n1C1CCCCC1`, the activation under setting [1] was -0.6% (inactive).
Turning to `CC1(C)CC(=O)C(C2=NC(C)(C)Cc3ccccc32)=C(O)C1`, the activation under setting [1] is -2% (inactive).
As for `CC(C)C(=O)Nc1cccc(C(=O)Nc2ccc3c(c2)OCO3)c1`, the activation under setting [1] is -1.2% (inactive).
On the same count and under the same terms, then `COc1ccc(OC)c2c1sc(=NC(=O)CN1C(=O)CCC1=O)n2C`, with -2.3% (inactive); and `OCc1nc(CO)n(Cc2ccccc2)n1`, with -1% (inactive).
In the case of `COc1ccc(N2C(=O)CN=C2Nc2cccc(C)c2C)cc1OC`, the activation under setting [1] was 0.2% (inactive).
Regarding `CCCc1nnc(NC(=O)CN2C(=O)c3ccccc3S2(=O)=O)s1`, under setting [1], the activation is -1% (inactive).
As to `CCOC(=O)c1sc(/N=C/Nc2nc(C)c(C(=O)OCC)s2)nc1C`, under setting [1], the activation was -1.5% (inactive).
As for `N#CCCN(CCC#N)c1nnc(-c2ccccc2)s1`, under setting [1], the activation is -0.2% (inactive).
As for `CCOC(=O)C1C(=O)C=C(c2ccc(OC)cc2)CC1c1ccco1` (stereo not given), the activation under setting [1] is -1.9% (inactive).
`Cc1nc(SC(C)C)[nH]c(=O)c1Cc1ccccc1`: the activation under setting [1] is 0.1% (inactive).
In the case of `CCCc1cc(=O)oc2c(C)c(O)c(CN3CCCCC3)cc12`, under setting [1], the activation is -2.1% (inactive).
With `CCC(=O)Nc1ccccc1C(=O)N1CCN(Cc2ccccc2)CC1`, the activation under setting [1] was -1.1% (inactive).
Take `NS(=O)(=O)c1ccc(NS(=O)(=O)/C=C/c2ccccc2)cc1`: the activation under setting [1] was 1.3% (inactive).
The same measure, in the same setting: as for `Cc1occc1C(=O)Nc1cccc(Cn2cccn2)c1`, the figure is -0.4% (inactive); as for `COc1ncnc2sc3c(c12)CCCC3`, -0.3% (inactive).
Consider `COc1ccc(C)cc1S(=O)(=O)NC1CCCCC1`, for which the activation under setting [1] is -0.3% (inactive).
Regarding `CCOc1cccc(/C(O)=C2/C(=O)C(=O)N(CCOC)C2c2ccncc2)c1` (stereo not given), under setting [1], the activation was -1.3% (inactive).
For `CCOC(=O)c1sc(NC(=O)C(CC)Sc2nccn2C)nc1C` (stereo not given), the activation under setting [1] is -1.7% (inactive).
On to `Cc1cccc(NC(=O)CN2CCCN(S(=O)(=O)c3ccc(Br)s3)CC2)c1`, for which the activation under setting [1] is -1.4% (inactive).
On the same count and under the same terms, then `CCOC(=O)c1cc(-c2nnc(-c3cc(OC)c(OC)c(OC)c3)o2)c(C)nc1C`, with -1.5% (inactive); and `CCOC(=O)c1c(C(C#N)C#N)cc(C)nc1C`, with -3.8% (inactive).
Consider `O=C(Cn1nnc(-c2ccccc2)n1)NCc1ccccc1`, for which the activation under setting [1] is -0.5% (inactive).
For `Cc1cc(C)nc(SCc2nnc(SCC(=O)Nc3ncc(C)s3)n2Cc2ccco2)n1`, under setting [1], the activation is 0% (inactive).
Still for that read-out and setting: then `CCn1ncc(C2=NOC(C(=O)Nc3ccccc3C(=O)OC)C2)c1C` (stereo not given), with -0.6% (inactive); and `CC1Cc2cc(/C(O)=C3\C(=O)C(=O)N(CCN4CCOCC4)C3c3ccccc3F)ccc2O1` (stereo not given), with 0.5% (inactive); and `CC1CN(C(=O)CN2C(=O)NC(C)(c3ccccc3)C2=O)CC(C)O1` (stereo not given), with 1.6% (inactive).
Same read-out and setting: then `O=C1NC(Nc2nc3ccccc3s2)(C(F)(F)F)C(=O)N1C1CCCCC1` (stereo not given), with -0.5% (inactive).
In the case of `Cc1nc(SCC(=O)Nc2cc(C)on2)c2c3c(sc2n1)CCCC3`, the activation under setting [1] was -0.8% (inactive).
`CCOc1ccc(NC(=O)N(CCC(C)C)C(C)c2ccco2)cc1` (stereo not given): under setting [1], the activation is -0.3% (inactive).
For the molecule `Cc1cc(=O)n(C)c(=O)n1CCCNc1ccccc1`, under setting [1], the activation is -0.2% (inactive).
